Test results as given in ChEMBL document CHEMBL1143003, “Novel tricyclic compounds having acetylene groups at C-8a and cyano enones in rings A and C: highly potent anti-inflammatory and cytoprotective agents” (J Med Chem, 2007).
Calls of active or inactive are those of the source. No cut-off for these calls is given here.

Key:
[1] = tested on: RAW; assay: Inhibition of interferon gamma-stimulated NO production in RAW 264.7 cells after 24 hrs; type: functional, cell-based, Mus musculus
[2] = target: T1, Heme oxygenase 1 (Mus musculus) (UniProt P14901); assay: Induction of HO1 in CD1 mouse liver at 1 umol, po after 6 hrs; type: organism-based
T1 sequence (whole entry): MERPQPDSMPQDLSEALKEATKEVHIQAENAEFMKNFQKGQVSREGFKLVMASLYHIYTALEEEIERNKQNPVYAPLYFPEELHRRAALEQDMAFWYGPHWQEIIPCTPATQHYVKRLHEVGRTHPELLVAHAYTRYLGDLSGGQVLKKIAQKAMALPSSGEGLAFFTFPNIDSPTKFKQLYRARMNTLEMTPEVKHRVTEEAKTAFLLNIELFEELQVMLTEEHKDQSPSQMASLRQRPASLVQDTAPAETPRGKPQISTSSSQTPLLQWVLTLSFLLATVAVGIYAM
In short: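 Compound given orally at 1 μmol. Livers were collected 6 h later, and HO-1 protein was measured by Western blot.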

[3] = target: T1, Heme oxygenase 1 (Mus musculus); assay: Induction of HO1 in CD1 mouse stomach at 1 umol, po after 6 hrs; type: organism-based
In short: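 Male CD-1 mice, three per group, were each gavaged with a single 1 μmol dose. HO-1 induction was then assessed in the stomach.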

| Compound | IC50 ([1]; Mus musculus, RAW, 24 h) [nM] | Activity [2] | Activity [3] | IC50 ([1]; raw) [nM] |
| --- | --- | --- | --- | --- |
| CC1(C)C(=O)C(C#N)=C[C@]2(C)C3=CC(=O)C(C#N)=C[C@]3(C#C[Si](C)(C)C)CC[C@@H]12 | 3 |  |  |  |
| CC1(C)CC[C@]2(C(=O)O)CC[C@]3(C)[C@H](C(=O)C=C4[C@@]5(C)C=C(C#N)C(=O)C(C)(C)[C@@H]5CC[C@]43C)[C@@H]2C1 [BARDOXOLONE] | 20 | Active | Active |  |
| C#C[C@]12C=C(C#N)C(=O)C=C1[C@@]1(C)C=C(C#N)C(=O)C(C)(C)[C@@H]1CC2 |  |  |  | 3 |
| C#C[C@@]12C=C(C#N)C(=O)C=C1[C@]1(C)C=C(C#N)C(=O)C(C)(C)C1CC2 (some centres undefined) | 1 |  |  |  |
| C[C@@H]1C[C@H]2[C@@H]3CCC4=CC(=O)C=C[C@]4(C)[C@@]3(F)[C@@H](O)C[C@]2(C)[C@@]1(O)C(=O)CO [DEXAMETHASONE] | 20 |  |  |  |
| CC1(C)C(=O)C(C#N)=C[C@]2(C)C3=CC(=O)C(C#N)=C[C@]3(C#CC#N)CC[C@@H]12 (racemic) | 4 |  |  |  |
| CC1(C)CC[C@]2(C#N)CC[C@]3(C)C(C(=O)C=C4[C@@]5(C)C=C(C#N)C(=O)C(C)(C)[C@@H]5CC[C@]43C)C2C1 (some centres undefined) [CDDO-CN] | 1 |  |  |  |
| C#C[C@]12C=C(C#N)C(=O)C=C1[C@@]1(C)C=C(C#N)C(=O)C(C)(C)[C@@H]1CC2 (racemic) [listing 1 of 2 here] |  | Active | Active |  |
| CC1(C)C(=O)C(C#N)=C[C@]2(C)C3=CC(=O)C(C#N)=CC3(C#C[Si](C)(C)C)CC[C@@H]12 (mixture of isomers) | 3 |  |  |  |
| CCC#C[C@]12C=C(C#N)C(=O)C=C1[C@@]1(C)C=C(C#N)C(=O)C(C)(C)[C@@H]1CC2 (racemic) | 20 |  |  |  |
| CC[C@]12C=C(C#N)C(=O)C=C1[C@@]1(C)C=C(C#N)C(=O)C(C)(C)[C@@H]1CC2 (racemic) | 10 |  |  |  |
| C#C[C@]12C=C(C#N)C(=O)C=C1[C@@]1(C)C=C(C#N)C(=O)C(C)(C)[C@@H]1CC2 (racemic) [listing 2 of 2 here] |  |  |  | 1 |
| C=C[C@]12C=C(C#N)C(=O)C=C1[C@@]1(C)C=C(C#N)C(=O)C(C)(C)[C@@H]1CC2 (racemic) | 10 |  |  |  |
| CC1(C)CC[C@]2(C(=O)n3ccnc3)CC[C@]3(C)[C@H](C(=O)C=C4[C@@]5(C)C=C(C#N)C(=O)C(C)(C)[C@@H]5CC[C@]43C)[C@@H]2C1 | 1 | Active | Active |  |
| CC#C[C@]12C=C(C#N)C(=O)C=C1[C@@]1(C)C=C(C#N)C(=O)C(C)(C)[C@@H]1CC2 (racemic) | 5 |  |  |  |
| CC1(C)C(=O)C(C#N)=C[C@]2(C)C3=CC(=O)C(C#N)=C[C@]3(C)CC[C@@H]12 | 30 | Active | Active |  |
| CC1(C)C(=O)C(C#N)=C[C@@]2(C)C3=CC(=O)C(C#N)=C[C@@]3(C#C[Si](C)(C)C)CCC12 (some centres undefined) | 2 |  |  |  |
